From ChEMBL document CHEMBL5712077, “Secreted heat shock protein 90 promotes prostate cancer stem cell heterogeneity” (Oncotarget, 2017)
Active and inactive are the calls of the source. The calls are words filed in the database; no cut-off is given here.

Legend:
Details in all cases: time 3.0 day
[1] = tested on: ARCaPE; assay: Inhibition of extracellular Hsp90 in human ARCaPE cells expressing Hsp90 assessed as decrease in spheroid growth at 1 uM for 3 days and cells were treated pre-spheroid suspension by microscopic analysis; format: cell-based
Summary of the method: (§1)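 Spheroid passaging with inhibitor exposure. Pre-treatment: inhibitor given for 3 days before suspension. Post-treatment: inhibitor given at initial suspension. Continuous: 3-day pre-treatment, then kept on inhibitor in spheroid culture. Cells seeded at 2000 per well in low-attachment plates in DMEM/F12 with N2 and B27. Spheres of at least 5 cells counted at day 10-14 for each passage. Compared with untreated cells by Student's t-test.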

[2] = tested on: ARCaPE; assay: Inhibition of extracellular Hsp90 in human ARCaPE cells expressing Hsp90 assessed as decrease in spheroid growth at 1 uM for 3 days and cells were treated under continuous condition by microscopic analysis; format: cell-based; summary of the method: as §1
[3] = tested on: DU-145; assay: Inhibition of extracellular Hsp90 in human DU-145 cells expressing Hsp90 assessed as reduction in side population ast 1 uM after 3 days by Hoechst staining based flow cytometry; format: cell-based
Summary of the method: (§2)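 Side population by flow cytometry after 3 days of inhibitor treatment. Cells at 1 x 10^6/mL in culture medium were stained with Hoechst 33342 at 5 ug/mL for 2 h at 37C, protected from light. Propidium iodide excluded dead cells. UV laser; Hoechst red 620 nm against blue 448 nm. Gate set on 50 uM verapamil controls. At least three repeats, Student's t-test.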

[4] = tested on: ARCaPE; assay: Inhibition of extracellular Hsp90 in human ARCaPE cells expressing Hsp90 assessed as increase in spheroid growth at 1 uM for 3 days and cells were treated post spheroid suspension by microscopic analysis; format: cell-based; summary of the method: as §1
[5] = tested on: DU-145; assay: Inhibition of extracellular Hsp90 in human DU145 cells expressing Hsp90 assessed as decrease in spheroid growth at 1 uM for 3 days and cells were treated under continuous condition by microscopic analysis; format: cell-based; summary of the method: as §1
[6] = tested on: DU-145; assay: Inhibition of extracellular Hsp90 in human DU145 cells expressing Hsp90 assessed as decrease in spheroid growth at 1 uM for 3 days and cells were treated pre-spheroid suspension by microscopic analysis; format: cell-based; summary of the method: as §1
[7] = tested on: M12; assay: Inhibition of extracellular Hsp90 in human M12 cells expressing Hsp90 assessed as reduction in side population ast 1 uM after 3 days by Hoechst staining based flow cytometry
[8] = target: Histone-lysine N-methyltransferase EZH2 (Homo sapiens) (UniProt Q15910); assay: Inhibition of EZH2 in human DU-145 cells expressing Hsp90 assessed as reduction in side population at 500 nM after 3 days by Hoechst staining based flow cytometry; format: cell-based; summary of the method: as §2
Chain of Histone-lysine N-methyltransferase EZH2 (Homo sapiens) (Q15910 whole entry, looked up): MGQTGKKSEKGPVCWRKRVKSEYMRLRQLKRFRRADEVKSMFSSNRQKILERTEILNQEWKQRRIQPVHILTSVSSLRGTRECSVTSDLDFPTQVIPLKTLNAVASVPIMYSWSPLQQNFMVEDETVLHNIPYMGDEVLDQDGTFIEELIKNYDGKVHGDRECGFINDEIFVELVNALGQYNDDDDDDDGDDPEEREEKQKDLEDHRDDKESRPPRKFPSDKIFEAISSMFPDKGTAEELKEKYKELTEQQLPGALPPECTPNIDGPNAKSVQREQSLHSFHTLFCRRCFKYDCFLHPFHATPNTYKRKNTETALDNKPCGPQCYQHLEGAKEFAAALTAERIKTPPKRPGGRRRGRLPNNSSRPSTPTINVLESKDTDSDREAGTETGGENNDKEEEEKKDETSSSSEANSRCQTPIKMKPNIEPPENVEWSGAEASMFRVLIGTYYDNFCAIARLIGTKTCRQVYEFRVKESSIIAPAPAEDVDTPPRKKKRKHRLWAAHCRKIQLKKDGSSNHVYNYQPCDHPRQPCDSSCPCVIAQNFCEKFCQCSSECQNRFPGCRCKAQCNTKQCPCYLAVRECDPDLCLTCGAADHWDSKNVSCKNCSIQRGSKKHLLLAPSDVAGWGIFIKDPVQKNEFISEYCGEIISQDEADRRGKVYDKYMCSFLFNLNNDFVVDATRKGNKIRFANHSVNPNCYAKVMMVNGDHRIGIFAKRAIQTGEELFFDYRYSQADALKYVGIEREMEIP

[9] = target: Histone-lysine N-methyltransferase EZH2 (Homo sapiens) (UniProt Q15910); assay: Inhibition of EZH2 in human DU-145 cells expressing Hsp90 assessed as decrease in spheroid growth at 500 nM for 3 days and cells were treated under continuous condition by microscopic analysis; format: cell-based; summary of the method: as §1
[10] = target: Histone-lysine N-methyltransferase EZH2 (Homo sapiens) (UniProt Q15910); assay: Inhibition of EZH2 in human ARCaPE cells expressing Hsp90 assessed as decrease in spheroid growth at 500 nM for 3 days and cells were treated under continuous condition by microscopic analysis; format: cell-based; summary of the method: as §1
[11] = target: Histone-lysine N-methyltransferase EZH2 (Homo sapiens) (UniProt Q15910); assay: Inhibition of EZH2 in human ARCaPE cells expressing Hsp90 assessed as decrease in spheroid growth at 500 nM for 3 days and cells were treated pre-spheroid suspension by microscopic analysis; format: cell-based; summary of the method: as §1
[12] = target: Histone-lysine N-methyltransferase EZH2 (Homo sapiens) (UniProt Q15910); assay: Inhibition of EZH2 in human ARCaPE cells expressing Hsp90 assessed as decrease in spheroid growth at 500 nM for 3 days and cells were treated post-spheroid suspension by microscopic analysis; format: cell-based; summary of the method: as §1
[13] = target: Histone-lysine N-methyltransferase EZH2 (Homo sapiens) (UniProt Q15910); assay: Inhibition of EZH2 in human ARCaPE cells expressing Hsp90 assessed as reduction in side population at 500 nM after 3 days by Hoechst staining based flow cytometry; format: cell-based; summary of the method: as §2
[14] = target: Histone-lysine N-methyltransferase EZH2 (Homo sapiens) (UniProt Q15910); assay: Inhibition of EZH2 in human DU-145 cells expressing Hsp90 assessed as decrease in spheroid growth at 500 nM for 3 days and cells were treated pre-spheroid suspension by microscopic analysis; format: cell-based; summary of the method: as §1
[15] = target: Histone-lysine N-methyltransferase EZH2 (Homo sapiens) (UniProt Q15910); assay: Inhibition of EZH2 in human DU-145 cells expressing Hsp90 assessed as decrease in spheroid growth at 500 nM for 3 days and cells were treated post-spheroid suspension by microscopic analysis; format: cell-based; summary of the method: as §1

## COC1=C2C[C@@H](C)C[C@H](OC)[C@H](O)[C@@H](C)/C=C(\C)[C@H](OC(N)=O)[C@@H](OC)/C=C\C=C(/C)C(=O)NC(=CC1=O)C2=O
[1]
  inhibition: Active
[2]
  inhibition: Active
[3]
  inhibition: Active
[4]
  inhibition: inactive
[5]
  inhibition: Active
[6]
  inhibition: Active
[7]
  inhibition: Active

## CCCc1cc(C)[nH]c(=O)c1CNC(=O)c1cc(-c2ccnc(N3CCN(C)CC3)c2)cc2c1cnn2C(C)C
[8]
  inhibition: Active
[9]
  inhibition: Active
[10]
  inhibition: Active
[11]
  inhibition: Active
[12]
  inhibition: Active
[13]
  inhibition: Active
[14]
  inhibition: Active
[15]
  inhibition: Active
